Experimental findings from ChEMBL document CHEMBL3120084, “Structure-function relationships of Nile blue (EtNBS) derivatives as antimicrobial photosensitizers” (Eur J Med Chem, 2014) are described below.

Calls of active or inactive are those of the source. The calls are words filed in the database; no cut-off is given here. A value given as a limit tells only on which side of the number the result lay.

Series [1] deals with Enterococcus faecalis. The series is described as follows: Dark toxicity against Enterococcus faecalis ATCC 29212 at 0.1 to 100 uM after 10 mins. The series is classed as organism-based. The following applies: in vivo. Put shortly: (§1)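 Dark controls: 10^8 CFU/ml in PBS with photosensitizer for 10 min at room temperature, no illumination. Solvent controls contained 2% DMA. Viability read as CFU after serial dilution, plating on nutrient agar and 18 h dark incubation at 37°C; triplicate.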

Series [2] concerns Staphylococcus aureus. The series is described as follows: Drug uptake in Staphylococcus aureus 8325-4 incubated for 10 mins in dark by fluorescence analysis. It is filed as ADME, organism-based. Particulars: in vivo. The gist of the method: (§2)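 Cells (10^8/ml) held with compound at 0.05-10 μM for 10 min in dark at room temperature. They were then pelleted, washed twice in PBS and lysed in RIPA for 30 min at room temperature. Lysate fluorescence was read at compound-specific wavelengths and converted with per-compound calibration curves. Values were normalized to protein measured by BCA against BSA standards.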

Series [3] deals with Enterococcus faecalis. The series is described as follows: Drug uptake in Enterococcus faecalis ATCC 29212 incubated for 10 mins in dark by fluorescence analysis. The series is classed as ADME, organism-based. Particulars: in vivo. Put shortly:
as §2

Series [4] relates to Acinetobacter baumannii. The series is described as follows: Drug uptake in Acinetobacter baumannii ATCC 51393 incubated for 10 mins in dark by fluorescence analysis. It is filed as ADME, organism-based. Particulars: in vivo. The gist of the method: as §2
A short description of series [5]: Octanol-phosphate buffered saline partition coefficient, log P of the compound at 100 uM after 30 mins. The series is classed as physicochemical. Put shortly: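 Compound (100 μM) in 1.5 mL octanol plus 1.5 mL PBS, stirred overnight at room temperature, then left 30 min for phases to separate. Each phase was read by absorbance at the compound's peak, undiluted and diluted 1:2 and 1:10. Log10 of the octanol/PBS ratio is reported.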

Series [6] has as its system Escherichia coli. The series is described as follows: Drug uptake in Escherichia coli ATCC 53868 incubated for 10 mins in dark by fluorescence analysis. It is filed as ADME, organism-based. Particulars: in vivo. The gist of the method:
as §2

For series [7], the system named is Enterococcus faecalis. The series is described as follows: Antimicrobial activity against Enterococcus faecalis ATCC 29212 assessed as log reduction in bacterial CFU incubated for 10 mins prior to irradiation with 10 J/cm2 of light. The series is classed as functional. Put shortly: (§3)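 Bacteria grown overnight in BHI broth at 37°C with shaking, refreshed 3 h, adjusted to OD600 0.5 (10^8 CFU/ml), pelleted and resuspended in PBS. Suspensions held with photosensitizer (0.1-100 μM, diluted from 5 mM DMA stock) 10 min in dark at room temperature, then 635-nm light at 10 J/cm2 and 50 mW/cm2. Surviving CFU counted by serial dilution on nutrient agar after 18 h at 37°C; triplicates.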

Series [8] can be described thus: Induction of reactive oxygen species generation at 5 uM using singlet oxygen sensor green probe by microplate spectrophotometer analysis in presence of 1 J/cm'2 to 15 J/cm'2 of light. It is filed as physicochemical. Put shortly:
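Cell-free assay in PBS: compound at 5 μM final with SOSG probe at 5 μM final, 4 wells per group. 635-nm light given in sequential doses of 1 to 15 J/cm2. Fluorescence read in slow kinetic mode at excitation 505 nm and emission 525 nm.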

The subject of series [9] is Staphylococcus aureus. The series is described as follows: Antimicrobial activity against Staphylococcus aureus 8325-4 assessed as log reduction in bacterial CFU incubated for 10 mins prior to irradiation with 10 J/cm2 of light. The series is classed as functional. The gist of the method: as §3
The nature of series [10]: Induction of reactive oxygen species generation at 5 uM using hydroxyphenyl-fluorescein probe by microplate spectrophotometer analysis in presence of 1 J/cm'2 to 15 J/cm'2 of light. The series is classed as physicochemical. Put shortly:
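Cell-free assay in PBS: compound at 5 μM final with HPF probe at 5 μM final, 4 wells per group. 635-nm light given in sequential doses of 1 to 15 J/cm2. Fluorescence read in slow kinetic mode at excitation 490 nm and emission 515 nm, 2 nm bandpass.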

The subject of series [11] is Staphylococcus aureus. The series is described as follows: Dark toxicity against Staphylococcus aureus 8325-4 at 0.1 to 100 uM after 10 mins. Particulars: in vivo. It is filed as organism-based. The gist of the method: as §1
Series [12] relates to Escherichia coli. The series is described as follows: Dark toxicity against Escherichia coli ATCC 53868 at 0.1 to 100 uM after 10 mins. Particulars: in vivo. The series is classed as organism-based. The gist of the method:
as §1

The test system of series [13] is Escherichia coli. The series is described as follows: Antimicrobial activity against Escherichia coli ATCC 53868 assessed as log reduction in bacterial CFU incubated for 10 mins prior to irradiation with 10 J/cm2 of light. The series is classed as functional. Put shortly: as §3
The test system of series [14] is Acinetobacter baumannii. The series is described as follows: Dark toxicity against Acinetobacter baumannii ATCC 51393 at 0.1 to 100 uM after 10 mins. The following applies: in vivo. It is filed as organism-based. The gist of the method: as §1
Series [15] deals with Acinetobacter baumannii. The series is described as follows: Antimicrobial activity against Acinetobacter baumannii ATCC 51393 assessed as log reduction in bacterial CFU incubated for 10 mins prior to irradiation with 10 J/cm2 of light. The series is classed as functional. The gist of the method: as §3
Series [16] has as its system Escherichia coli. The series is described as follows: Dark toxicity against Escherichia coli ATCC 53868 at 50 uM after 10 mins. The series is classed as organism-based. The following applies: in vivo. The gist of the method:
as §1

In series [17] the test system is Enterococcus faecalis. The series is described as follows: Dark toxicity against Enterococcus faecalis ATCC 29212 at 50 uM after 10 mins. It is filed as organism-based. Particulars: in vivo. The gist of the method:
as §1

Series [18] has as its system Acinetobacter baumannii. The series is described as follows: Dark toxicity against Acinetobacter baumannii ATCC 51393 at 50 uM after 10 mins. Particulars: in vivo. It is filed as organism-based. Put shortly:
as §1

In series [19] the test system is Staphylococcus aureus. The series is described as follows: Dark toxicity against Staphylococcus aureus 8325-4 at 50 uM after 10 mins. It is filed as organism-based. The following applies: in vivo. Put shortly:
as §1

As a reminder, the logP is a log measure of how a compound divides between an organic and an aqueous phase. A higher logP goes with a more lipophilic compound.

As to `CC/N=c1/cc2sc3cc(N(CC)CC)ccc3nc-2c2c([N+](=O)[O-])cccc12.Cl`, the Activity entry in the series on Enterococcus faecalis [1] is “Toxic”; in series [8], “Active”; in [10], “Active”; in the series with Staphylococcus aureus [11], “Toxic”. Also, the Drug uptake result in the series with Staphylococcus aureus [2], in the series with Enterococcus faecalis [3], with Acinetobacter baumannii [4] and with Escherichia coli [6] was “Active” each time. This compound also yielded a log partition coefficient (logP) at 0.5 h, 100 µM in series [5] of 2.03. The log10cfu with Enterococcus faecalis [7] and in the series on Staphylococcus aureus [9] was 5 each time.
Regarding `CC/N=c1/cc2sc3cc(N(CC)CC)ccc3nc-2c2c(N)cccc12.Cl`, the Drug uptake entry with Staphylococcus aureus [2], in the series with Enterococcus faecalis [3], in the series with Acinetobacter baumannii [4] and in the series with Escherichia coli [6] was “Active” in each case. The same compound had a logP at 0.5 h, 100 µM in series [5] of 1.77. In addition, the outcome in series [8] and in series [10] was Active. Further, the log10cfu in the series with Staphylococcus aureus [9] was <3.
Turning to `CCCS(=O)(=O)N(CC)c1cccc2c3nc4ccc(N(CC)CC)cc4sc-3c/c(=N\CC)c12.Cl`, the Activity entry in the series on Escherichia coli [12] is given as “Toxic”; in the series with Enterococcus faecalis [1], “Non-toxic”; in the series with Acinetobacter baumannii [14], “Non-toxic”; in series [8], “Active”; in series [10] it was “Active”; in the series with Staphylococcus aureus [11], “Non-toxic”. In addition, the Drug uptake entry in the series on Staphylococcus aureus [2], in the series on Enterococcus faecalis [3], in the series on Acinetobacter baumannii [4] and in the series on Escherichia coli [6] was “Active” each time. The result in the series with Escherichia coli [13] and in the series with Acinetobacter baumannii [15] was inactive. In [5], the logP at 0.5 h, 100 µM was found to be 2.45. Further, the log10cfu in the series with Staphylococcus aureus [9] is recorded as >5.
Take `CCCS(=O)(=O)N(CC)c1cccc2/c(=N\CC)cc3sc4cc(N(CC)CC)ccc4nc-3c12.Cl`: the Activity result in the series with Enterococcus faecalis [1] is “Toxic”; in [8], “Active”; in series [10], “Active”; with Staphylococcus aureus [11] it was “Toxic”. Also, the Drug uptake result in the series on Staphylococcus aureus [2], in the series on Enterococcus faecalis [3], in the series on Acinetobacter baumannii [4] and with Escherichia coli [6] was “Active” each time. For the same compound, the result in the series on Escherichia coli [13] and with Acinetobacter baumannii [15] was inactive. Besides, the logP at 0.5 h, 100 µM in series [5] turned out to be 2.19. The log10cfu in the series with Enterococcus faecalis [7] is recorded as >5; in the series with Staphylococcus aureus [9], 4.
For the compound `CCN(CC)c1ccc2nc3c4ccccc4/c(=N\CCNC(=N)N)cc-3sc2c1.Cl.Cl`, the Activity entry in the series on Enterococcus faecalis [1] was “Toxic”; in the series with Acinetobacter baumannii [14] it was “Toxic”; in [8] it was “Active”; in [10], “Active”; in the series on Staphylococcus aureus [11] it was “Toxic”. The Drug uptake result in the series on Staphylococcus aureus [2], in the series with Enterococcus faecalis [3], with Acinetobacter baumannii [4] and in the series with Escherichia coli [6] was “Active” each time. Besides, the log10cfu with Escherichia coli [13], in the series with Enterococcus faecalis [7], with Acinetobacter baumannii [15] and in the series on Staphylococcus aureus [9] was >5 each time. The compound further showed a logP at 0.5 h, 100 µM in series [5] of 0.49.
Turning to `CC/N=c1/cc2sc3cc(N(CC)CC)ccc3nc-2c2c(NC(C)=O)cccc12.Cl`, the Activity result with Escherichia coli [12] was “Toxic”; in the series with Acinetobacter baumannii [14] it was “Toxic”; in [8], “Active”; in [10] it was “Active”. Moreover, the result in the series with Escherichia coli [13] and with Acinetobacter baumannii [15] was inactive. The logP at 0.5 h, 100 µM in series [5] turned out to be 1.36.
With `CC/N=c1/cc2sc3cc(N(CC)CC)ccc3nc-2c2ccccc12.Cl`, the Activity entry is given as “Toxic” in the series with Escherichia coli [16]; “Toxic” in the series with Enterococcus faecalis [17]; “Toxic” in the series with Acinetobacter baumannii [18]; “Non-toxic” in the series with Staphylococcus aureus [19]; “Active” in [8]; “Active” in [10]. The Drug uptake entry with Staphylococcus aureus [2], in the series with Enterococcus faecalis [3], with Acinetobacter baumannii [4] and in the series with Escherichia coli [6] was “Active” throughout. The log10cfu in the series with Escherichia coli [13], in the series on Enterococcus faecalis [7], in the series on Acinetobacter baumannii [15] and with Staphylococcus aureus [9] was >6 in each case. Besides, the lipophilicity (logP) at 0.5 h, 100 µM in series [5] turned out to be 2.87.
